Results as given in publication PMC2292750 (PLoS Medicine, 2008).

Columns and labels:
plectin-1 = plectin-1 (Mus musculus, UniProt Q9QXS1); assay: Competition experiment with anti-plectin-1 antibody; format: binding; settings: coincubation of anti-plectin-1 antibody and FITC-labeled phage with mouse PDAC cells, 1 h at 37 °C, versus vehicle
[1] = test system: mouse PanINs and PDAC lesions, frozen sections; assay: Binding of FITC-labeled phage to frozen mouse pancreas sections; settings: 1 μM FITC-labeled phage, 1 h at 37 °C, fluorescence microscopy, n = 3
Outline: (§1)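 Frozen tissues (n = 3) were embedded in OCT, cut at 5 μm and arrayed on slides. Sections were incubated for 1 h at 37 °C with 1 μM FITC-labeled test phage or FITC-labeled control phage (no insert). They were then washed three times with PBS, fixed in 2% paraformaldehyde and imaged by fluorescence microscopy (40× objective).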

[2] = test system: normal human ductal cells; format: cell-based; settings: FITC-labeled phage 1 μM, 1 h at 37 °C, FACS
Outline: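 Normal human ductal cells were incubated with 1 μM (FITC) FITC-labeled test phage or an unrelated control phage clone (SNLHPSD) for 1 h at 37 °C. Cells were washed three times with DPBS, trypsinized and centrifuged, then read by flow cytometry at 10,000 cells/sample. Mean fluorescence served as relative uptake.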

mouse PDAC cells = format: cell-based; settings: flow cytometry
Outline: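 Early-passage PDAC cells came from Kras/p53L/L mouse tumors; normal primary ductal cells came from wild-type mice. Phage (~1 × 10^12 PFU) were labeled with 0.25 mg/ml FITC for 1 h and PEG-purified. Cells were incubated with 1 μM (FITC) phage for 1 h at 37 °C, washed three times with DPBS and trypsinized. Mean fluorescence was read by flow cytometry at 10,000 cells/sample.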

human PDAC = assay: Binding of FITC-labeled phage to frozen human PDAC sections; settings: 1 μM FITC-labeled phage, 1 h at 37 °C, fluorescence microscopy
Outline: as §1

plectin-1, sequence (Q9QXS1 whole entry): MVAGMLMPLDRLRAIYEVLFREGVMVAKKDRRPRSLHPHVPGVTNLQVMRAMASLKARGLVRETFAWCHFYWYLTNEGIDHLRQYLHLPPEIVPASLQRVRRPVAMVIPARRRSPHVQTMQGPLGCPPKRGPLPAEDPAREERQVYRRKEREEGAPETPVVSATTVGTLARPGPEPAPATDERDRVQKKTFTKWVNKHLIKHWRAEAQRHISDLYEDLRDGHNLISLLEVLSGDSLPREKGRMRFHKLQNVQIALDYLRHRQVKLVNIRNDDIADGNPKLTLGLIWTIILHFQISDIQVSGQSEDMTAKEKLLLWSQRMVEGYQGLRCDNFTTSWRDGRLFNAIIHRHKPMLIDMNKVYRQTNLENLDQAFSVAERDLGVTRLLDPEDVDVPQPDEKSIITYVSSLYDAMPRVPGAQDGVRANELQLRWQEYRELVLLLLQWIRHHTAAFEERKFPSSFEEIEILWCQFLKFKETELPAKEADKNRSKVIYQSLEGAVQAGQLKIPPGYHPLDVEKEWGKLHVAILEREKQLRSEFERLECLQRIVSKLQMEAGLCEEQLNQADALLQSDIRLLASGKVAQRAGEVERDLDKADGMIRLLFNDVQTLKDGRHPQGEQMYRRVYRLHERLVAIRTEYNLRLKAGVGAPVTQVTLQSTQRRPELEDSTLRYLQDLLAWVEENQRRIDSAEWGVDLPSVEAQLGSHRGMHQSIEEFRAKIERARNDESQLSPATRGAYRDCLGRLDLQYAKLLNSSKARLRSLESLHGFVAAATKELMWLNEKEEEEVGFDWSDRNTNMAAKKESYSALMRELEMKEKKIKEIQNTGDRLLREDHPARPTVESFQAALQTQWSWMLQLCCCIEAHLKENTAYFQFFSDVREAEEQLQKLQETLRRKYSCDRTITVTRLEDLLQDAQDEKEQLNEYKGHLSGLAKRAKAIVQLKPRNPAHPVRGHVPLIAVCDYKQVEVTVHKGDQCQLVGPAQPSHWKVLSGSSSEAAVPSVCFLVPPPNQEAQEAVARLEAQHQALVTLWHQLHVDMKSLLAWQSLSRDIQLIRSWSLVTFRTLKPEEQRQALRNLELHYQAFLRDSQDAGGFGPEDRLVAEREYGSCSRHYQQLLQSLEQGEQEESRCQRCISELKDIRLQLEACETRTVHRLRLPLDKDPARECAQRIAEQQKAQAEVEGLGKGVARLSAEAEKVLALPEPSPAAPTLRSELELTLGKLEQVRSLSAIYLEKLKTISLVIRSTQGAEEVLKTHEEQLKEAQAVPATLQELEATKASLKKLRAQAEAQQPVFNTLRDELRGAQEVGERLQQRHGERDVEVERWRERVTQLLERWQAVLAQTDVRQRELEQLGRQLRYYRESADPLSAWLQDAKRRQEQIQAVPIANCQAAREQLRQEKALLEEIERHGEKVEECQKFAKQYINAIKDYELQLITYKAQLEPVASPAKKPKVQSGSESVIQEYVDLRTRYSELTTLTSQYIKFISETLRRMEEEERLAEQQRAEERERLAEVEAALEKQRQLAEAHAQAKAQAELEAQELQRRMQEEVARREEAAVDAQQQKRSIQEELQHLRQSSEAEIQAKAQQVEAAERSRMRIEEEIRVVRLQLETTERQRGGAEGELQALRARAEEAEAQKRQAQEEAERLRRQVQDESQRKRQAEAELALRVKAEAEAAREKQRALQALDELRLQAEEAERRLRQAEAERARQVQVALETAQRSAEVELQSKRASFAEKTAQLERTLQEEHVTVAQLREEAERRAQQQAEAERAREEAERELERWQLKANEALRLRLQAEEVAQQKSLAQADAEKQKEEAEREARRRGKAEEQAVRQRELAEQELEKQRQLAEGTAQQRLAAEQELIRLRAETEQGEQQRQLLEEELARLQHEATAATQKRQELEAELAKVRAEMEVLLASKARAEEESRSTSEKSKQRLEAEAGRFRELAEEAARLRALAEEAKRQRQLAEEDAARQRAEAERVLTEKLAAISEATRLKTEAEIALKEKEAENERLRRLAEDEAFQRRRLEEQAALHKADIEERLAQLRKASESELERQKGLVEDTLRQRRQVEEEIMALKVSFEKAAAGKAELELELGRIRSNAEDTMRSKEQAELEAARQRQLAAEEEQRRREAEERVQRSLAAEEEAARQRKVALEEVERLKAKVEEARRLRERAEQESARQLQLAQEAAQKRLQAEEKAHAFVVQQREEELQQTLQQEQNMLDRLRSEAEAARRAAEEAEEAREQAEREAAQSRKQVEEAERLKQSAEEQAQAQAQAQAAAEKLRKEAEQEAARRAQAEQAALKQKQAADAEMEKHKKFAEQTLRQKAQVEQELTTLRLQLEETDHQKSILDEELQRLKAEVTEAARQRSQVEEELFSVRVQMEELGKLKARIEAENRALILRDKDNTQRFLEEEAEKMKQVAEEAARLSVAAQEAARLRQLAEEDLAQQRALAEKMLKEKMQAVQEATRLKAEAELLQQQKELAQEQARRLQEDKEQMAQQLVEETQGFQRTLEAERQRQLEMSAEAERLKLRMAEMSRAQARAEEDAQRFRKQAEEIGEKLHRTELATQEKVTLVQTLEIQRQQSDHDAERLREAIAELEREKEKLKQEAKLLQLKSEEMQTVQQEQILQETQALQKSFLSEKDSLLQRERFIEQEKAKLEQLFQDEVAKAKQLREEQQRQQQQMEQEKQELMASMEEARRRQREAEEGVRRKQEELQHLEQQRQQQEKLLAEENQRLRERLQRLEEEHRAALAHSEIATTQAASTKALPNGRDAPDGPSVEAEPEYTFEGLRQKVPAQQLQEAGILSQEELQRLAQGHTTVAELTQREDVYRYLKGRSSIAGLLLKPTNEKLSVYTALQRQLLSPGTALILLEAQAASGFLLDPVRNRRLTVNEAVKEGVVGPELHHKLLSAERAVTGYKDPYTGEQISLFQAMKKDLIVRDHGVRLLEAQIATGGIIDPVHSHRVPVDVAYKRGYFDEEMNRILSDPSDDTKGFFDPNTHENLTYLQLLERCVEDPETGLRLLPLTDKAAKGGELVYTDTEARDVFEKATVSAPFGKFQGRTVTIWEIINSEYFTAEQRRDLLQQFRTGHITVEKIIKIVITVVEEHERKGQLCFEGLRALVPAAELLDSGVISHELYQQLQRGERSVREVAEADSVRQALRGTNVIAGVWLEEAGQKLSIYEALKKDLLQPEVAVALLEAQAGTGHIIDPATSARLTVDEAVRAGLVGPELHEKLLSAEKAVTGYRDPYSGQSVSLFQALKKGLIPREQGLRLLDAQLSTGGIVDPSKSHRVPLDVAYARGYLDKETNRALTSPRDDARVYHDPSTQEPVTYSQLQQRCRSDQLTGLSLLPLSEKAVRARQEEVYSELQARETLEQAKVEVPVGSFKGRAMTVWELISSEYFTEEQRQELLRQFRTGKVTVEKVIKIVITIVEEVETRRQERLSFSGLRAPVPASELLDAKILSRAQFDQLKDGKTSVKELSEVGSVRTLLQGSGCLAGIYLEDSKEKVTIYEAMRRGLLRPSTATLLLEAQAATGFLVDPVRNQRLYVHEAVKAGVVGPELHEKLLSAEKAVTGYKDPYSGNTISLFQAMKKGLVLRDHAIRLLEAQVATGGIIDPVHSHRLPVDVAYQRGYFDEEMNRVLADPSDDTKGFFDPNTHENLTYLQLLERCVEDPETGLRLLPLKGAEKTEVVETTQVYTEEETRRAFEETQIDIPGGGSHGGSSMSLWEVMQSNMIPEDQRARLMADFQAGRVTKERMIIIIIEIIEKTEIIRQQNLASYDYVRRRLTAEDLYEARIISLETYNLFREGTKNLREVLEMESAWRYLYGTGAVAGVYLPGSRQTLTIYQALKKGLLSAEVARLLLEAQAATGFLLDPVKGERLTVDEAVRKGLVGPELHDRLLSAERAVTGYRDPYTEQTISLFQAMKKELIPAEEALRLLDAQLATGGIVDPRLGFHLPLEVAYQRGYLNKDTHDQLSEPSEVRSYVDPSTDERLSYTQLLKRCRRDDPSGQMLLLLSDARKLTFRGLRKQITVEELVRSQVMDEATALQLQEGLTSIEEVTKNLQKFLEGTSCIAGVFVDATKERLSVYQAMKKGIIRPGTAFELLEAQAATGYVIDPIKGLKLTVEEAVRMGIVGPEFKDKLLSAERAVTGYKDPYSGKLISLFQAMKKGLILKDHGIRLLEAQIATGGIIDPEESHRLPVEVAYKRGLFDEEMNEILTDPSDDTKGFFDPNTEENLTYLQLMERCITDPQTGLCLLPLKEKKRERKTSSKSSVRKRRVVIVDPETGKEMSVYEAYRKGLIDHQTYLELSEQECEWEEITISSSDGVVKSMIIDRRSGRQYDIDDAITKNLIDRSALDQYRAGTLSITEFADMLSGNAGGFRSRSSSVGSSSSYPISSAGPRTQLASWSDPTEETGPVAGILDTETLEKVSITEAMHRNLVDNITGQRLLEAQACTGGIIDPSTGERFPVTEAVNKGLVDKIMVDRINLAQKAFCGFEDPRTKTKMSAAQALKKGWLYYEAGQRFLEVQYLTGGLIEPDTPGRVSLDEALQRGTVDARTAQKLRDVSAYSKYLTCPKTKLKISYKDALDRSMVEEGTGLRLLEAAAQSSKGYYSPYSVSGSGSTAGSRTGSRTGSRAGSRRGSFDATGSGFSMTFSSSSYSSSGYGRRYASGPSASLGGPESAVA

| Substance | abrogation of binding (plectin-1) | binding to PanINs and PDAC lesions on frozen sections [1] | specificity (ratio of clone 27/unrelated clone mean fluorescence) [2] | specificity for mouse PDAC cells over normal ductal cells (mouse PDAC cells; FITC-labeled phage, 1 μM (FITC), 1 h at 37 °C, mean fluorescence) | detection of human PDAC on frozen sections (human PDAC) | rank of affinity among fluorescein-labeled phage clones (mouse PDAC cells; mouse PDAC and normal ductal cells, unpublished data) |
| --- | --- | --- | --- | --- | --- | --- |
| KTLLPTP [clone 27] | 96.9% | prominent binding | 0.85 | 112 fold | able to specifically detect human PDAC | – |
| TMAPSIK [clone 15] | – | – | – | – | – | second in affinity |
